# In ChEMBL document CHEMBL1150304, “Synthesis of new heteroaryl and heteroannulated indoles from dehydrophenylalanines: Antitumor evaluation” (2008):
# Tests used:
# Type in all cases: functional
# [1] = tested on: MCF7; experiment: Antitumor activity against human MCF7 cells after 48 hrs; conditions: MCF7, 48 h
# Outline: (§1)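 NCI-derived lines grown as monolayers in RPMI-1640 with 5% heat-inactivated FBS and 2 mM glutamine, 37 °C, 5% CO2. Plated at 1.5 × 10⁵ cells/mL (MCF-7, SF-268) or 0.75 × 10⁴ cells/mL (NCI-H460) and incubated 24 h. Continuous 48 h exposure to five serial concentrations (DMSO ≤0.5%). Sulforhodamine B stain, A492. GI50 is 50% net-growth inhibition from dose-response curves. Experiments run independently in duplicate.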
# [2] = tested on: NCI-H460; experiment: Antitumor activity against human NCI-H460 cells after 48 hrs; conditions: NCI-H460, 48 h; outline: as §1
# [3] = tested on: SF-268; experiment: Antitumor activity against human SF268 cells after 48 hrs; conditions: SF-268, 48 h; outline: as §1
GI50 [1],GI50 [2],Structure (SMILES),GI50 [3]
11 µM,12.7 µM,COC(=O)c1[nH]c2ccccc2c1-c1cccc2c1sc1ccccc12,17 µM
72.7 µM,40.3 µM,COC(=O)c1[nH]c2ccc3c4ccccc4sc3c2c1-c1ccccc1,50 µM
26.5 µM,18 µM,COC(=O)c1[nH]c2ccccc2c1-c1cccc2c1oc1ccccc12,35 µM
0.0428 µM,0.094 µM,COc1cccc2c1C(=O)c1c(O)c3c(c(O)c1C2=O)C[C@@](O)(C(=O)CO)C[C@@H]3O[C@H]1C[C@H](N)[C@H](O)[C@H](C)O1 [DOXORUBICIN],0.094 µM
